Measurements: ChEMBL document CHEMBL4373680, “Small antibacterial molecules highly active against drug-resistant Staphylococcus aureus” (Medchemcomm, 2019)
Active and inactive are the calls of the source. The rule behind the calls is not given here.

Tests used:
[1] = Selectivity index, ratio of HC50 for human erythrocytes to MIC for methicillin-resistant Staphylococcus aureus ATCC 33591; type: toxicity; conditions: read-out: Selectivity Index
[2] = system: MDCK; assay: Cytotoxicity against dog MDCK cells after 24 hrs by alamar blue assay; type: cell-based; conditions: Canis lupus familiaris
Method in brief: (§1)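 About 10⁴ cells/well in DMEM with 10% FBS. Medium replaced with two-fold compound dilutions and incubated 24 h at 37 °C, 5% CO₂. Alamar Blue added for a further 4 h, absorbance 570 nm (600 nm reference). Viability normalized to untreated and 0.1% Triton-X wells. Triplicates; sigmoidal fit gives the 50% viability concentration.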

[3] = system: Staphylococcus aureus; assay: Antibacterial activity against methicillin-resistant Staphylococcus aureus R3545 clinical isolate after 24 hrs by tecan plate reader analysis; type: functional; conditions: R3545, 24 h
Method in brief: (§2)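 Colony grown 24 h on NB agar at 37 °C, then 6 h in nutrient broth to mid-log (10⁸ CFU/mL by drop plating), diluted to 10⁵ CFU/mL in Mueller Hinton broth; added 9:1 to two-fold serial compound dilutions in MHB. Incubated 24 h, 37 °C; OD600 read. Triplicate per concentration, experiment run twice; MIC taken from the range of triplicate OD values.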

[4] = system: Staphylococcus aureus; assay: Antibacterial activity against Staphylococcus aureus ATCC 33591 using compound preincubated with human 50% serum for 3 hrs and measured after 24 hrs by tecan-plate reader analysis; type: functional
Method in brief: (§3)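 Compound mixed 1:1 with human plasma, human serum or mouse liver homogenate (50%) and held 3 h at 37 °C. Saline and PBS incubations served as controls. Mixtures two-fold diluted (saline for plasma/serum, PBS for homogenate), then MRSA ATCC33591 (~10⁵ CFU/mL in MHB) added.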

[5] = system: Staphylococcus aureus; assay: Bactericidal activity against planktonic phase of methicillin-resistant Staphylococcus aureus ATCC 33591 assessed as log reduction in bacterial colony forming units at 16 ug/ml incubated for 6 hrs followed by plating on agar plate for 24 hrs by time-kill kinetic assay; type: functional
Method in brief: (§4)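 Time-kill: 6 h mid-log culture diluted to 10⁵ CFU/mL in MHB, incubated at 37 °C with compound at […]; 0.9% saline control. Aliquots at 1, 2, 4, 6, 8 and 12 h ten-fold diluted in saline, plated on NB agar 24 h at 37 °C; colonies counted, log scale.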

[6] = system: Staphylococcus aureus; assay: Antibacterial activity against methicillin-resistant Staphylococcus aureus ATCC 33591 after 24 hrs by tecan plate reader analysis; type: functional; conditions: ATCC 33591, 24 h; method in brief: as §2
[7] = system: Staphylococcus aureus; assay: Induction of membrane depolarization in Staphylococcus aureus ATCC 33591 assessed as increase in fluorescence intensity measured upto 28 mins by DiSC3 staining based fluorescence spectroscopic technique; type: functional, organism-based
Method in brief: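 Mid-log MRSA washed in 5 mM HEPES pH 7.4 and resuspended in 1:1:1 HEPES (5 mM), glucose (5 mM) and KCl (100 mM). Loaded with DiSC3(5) at 2 µM final, 30 min in the dark. Baseline fluorescence (ex 622/em 670 nm) read 4 min, compound added, monitored to 28 min. Water control; triplicates averaged.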

[8] = system: Staphylococcus aureus; assay: Induction of membrane permeabilization in Staphylococcus aureus ATCC 33591 assessed as increase in fluorescence intensity measured upto 28 mins by propidium iodide staining based fluorescence spectroscopic technique; type: functional, organism-based
Method in brief: (§5)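 Mid-log MRSA washed in 5 mM HEPES and resuspended in 1:1 HEPES (5 mM) and glucose (5 mM). Propidium iodide added at 10 µM final. Baseline fluorescence (ex 535/em 617 nm) read 4 min, compound in water added, read to 28 min. Water control; triplicates averaged.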

[9] = Ratio of EC50 for dog MDCK cells to MIC for vancomycin-resistant Staphylococcus aureus clinical isolate 1; type: toxicity
[10] = system: Staphylococcus aureus; assay: Bactericidal activity against metabolically inactive stationary phase methicillin-resistant Staphylococcus aureus R3545 assessed as log reduction in bacterial colony forming units at 32 ug/ml incubated for 6 hrs followed by plating on agar plate for 24 hrs by visual counting analysis; type: functional
[11] = system: Staphylococcus aureus; assay: Antibacterial activity against vancomycin-resistant Staphylococcus aureus clinical isolate 1 after 24 hrs by tecan plate reader analysis; type: functional; conditions: clinical isolate 1, 24 h; method in brief: as §2
[12] = system: Staphylococcus aureus; assay: Antibacterial activity against Staphylococcus aureus ATCC 33591 using compound preincubated with mouse 50% liver homogenate for 3 hrs and measured after 24 hrs by tecan-plate reader analysis; type: functional; conditions: ATCC 33591, Liver; method in brief: as §3
[13] = system: Staphylococcus aureus; assay: Induction of membrane permeabilization in Staphylococcus aureus R3545 assessed as increase in fluorescence intensity measured upto 28 mins by propidium iodide staining based fluorescence spectroscopic technique; type: functional, organism-based; method in brief: as §5
[14] = system: Staphylococcus aureus; assay: Antibacterial activity against methicillin-resistant Staphylococcus aureus R3889 clinical isolate after 24 hrs by tecan plate reader analysis; type: functional; conditions: R3889, 24 h; method in brief: as §2
[15] = system: Klebsiella pneumoniae; assay: Antibacterial activity against Klebsiella pneumoniae ATCC 700603 after 24 hrs by tecan plate reader analysis; type: functional; conditions: Klebsiella pneumoniae, 700603, 24 h
Method in brief: (§6)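 Broth microdilution MIC. Glycerol stocks grown on MacConkey agar 24 h at 37 °C, then a single colony in nutrient broth 6 h to mid-log (~10⁸ CFU/mL). Cells diluted to 10⁵ CFU/mL in Mueller Hinton broth and added to two-fold compound dilutions. Incubated 24 h at 37 °C, OD600 read. Triplicate wells, experiment run twice.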

[16] = system: MDCK; assay: Cytotoxicity against dog MDCK cells assessed as cell survival at 32 ug/ml after 24 hrs by calcein AM/propidium iodide staining based fluorescence microscopy analysis; set-up: species or system Canis lupus familiaris
Method in brief: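 MDCK at about 10⁴ cells/well exposed to 32 µg/mL compound for 24 h at 37 °C, 5% CO₂. Untreated and 0.1 vol% Triton-X controls. Stained with calcein AM (2 µM) and PI (4.5 µM) for 15 min at 37 °C, PBS-washed, imaged by fluorescence microscopy at 50×.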

[17] = system: Staphylococcus aureus; assay: Bactericidal activity against planktonic phase of methicillin-resistant Staphylococcus aureus R3545 assessed as log reduction in bacterial colony forming units at 32 ug/ml incubated for 12 hrs followed by plating on agar plate for 24 hrs by time-kill kinetic assay; type: functional; method in brief: as §4
[18] = Ratio of EC50 for human A549 cells to MIC for vancomycin-resistant Staphylococcus aureus clinical isolate 1; type: toxicity
[19] = system: Staphylococcus aureus; assay: Bactericidal activity against metabolically inactive stationary phase of methicillin-resistant Staphylococcus aureus R3545 assessed as bacterial killing at 32 ug/ml incubated for 6 hrs followed by plating on agar plate for 24 hrs by visual counting analysis relative to control; type: functional
[20] = system: Acinetobacter baumannii; assay: Antibacterial activity against Acinetobacter baumannii MTCC 1425 after 24 hrs by tecan plate reader analysis; type: functional; conditions: MTCC 1425, 24 h; method in brief: as §6
[21] = system: MDCK; assay: Cytotoxicity against dog MDCK cells up to 128 ug/ml after 24 hrs by alamar blue assay; type: cell-based, Canis lupus familiaris; method in brief: as §1
[22] = system: Staphylococcus aureus; assay: Antibacterial activity against Staphylococcus aureus ATCC 33591 assessed as decrease in live cells at 32 ug/ml after 2 hrs by SYTO-9/propidium iodide staining based fluorescence microscopy analysis; type: functional, organism-based
Method in brief: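 Mid-log cells (~10⁸ CFU/mL) pelleted and resuspended in 0.9% saline. Treated with 32 µg/mL compound for 2 h at 37 °C, pelleted and resuspended in saline. Stained with SYTO9 (3 µM) plus PI (15 µM) for 15 min in the dark, unbound dye removed, then imaged by fluorescence microscopy at 100×.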

[23] = system: Staphylococcus aureus; assay: Bactericidal activity against planktonic phase of methicillin-resistant Staphylococcus aureus ATCC 33591 assessed as log reduction in bacterial colony forming units at 32 ug/ml incubated for 8 hrs followed by plating on agar plate for 24 hrs by time-kill kinetic assay; type: functional; method in brief: as §4

## CCCCCCNC(=O)C[N+](C)(CCO)CCCCCCCCCCCC[N+](C)(CCO)CC(=O)NCCCCCC.O=C([O-])C(F)(F)F.O=C([O-])C(F)(F)F (stereo not drawn)
[1]
  selectivity ratio: 577
[2]
  EC50: 188 µg/mL
[3]
  MIC: 1 to 2 µg/mL
[4]
  MIC: 4 µg/mL
[5]
  Activity: >2 log10CFU/ml
[6]
  MIC: 1 to 2 µg/mL
[7]
  Activity: Dose-dependent effect
[8]
  Activity: Dose-dependent effect
[9]
  selectivity ratio: 94 to 97
[10]
  Activity: 2.8 log10CFU/ml
[11]
  MIC: 2 µg/mL
[12]
  MIC: 4 µg/mL
[13]
  Activity: Dose-dependent effect
[14]
  MIC: 1 to 2 µg/mL
[15]
  MIC: 128 µg/mL
[16]
  Activity: Non-Toxic
[17]
  Activity: 6 log10CFU/ml
[18]
  selectivity ratio: 94 to 97
[19]
  Activity: >99%
[20]
  MIC: 64 µg/mL
[21]
  Activity: Non-Toxic
[22]
  inhibition: Active
[23]
  Activity: 5 log10CFU/ml
